# HSP90 inh: inhibitors of HSP90 luciferase refolding in rabbit reticulocyte lysate. luciferase refolding luminescence, 3 h. inhibition, % at 5.6 µM. hit rate 0.91% among 290,000;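 active = inhibition above the screen-wide mean plus 3 SD, computed separately per campaign, cut at about 16% in these data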;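 also: 0% = DMSO wells and 100% = 60 µM geldanamycin wells; inhibitors lower the luminescence because luciferase stays unfolded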
# SENP8 block-1: inhibitors of human SENP8 protease; inhibition, % at 20 µM; hit rate 0.64% among 360,000; Q96LD8; recombinant SENP8, Nedd8 substrate fluorescence; in the data active = inhibition mostly above about 40%, no sharp cut-off; inactive = mostly below about 27%
# Target sequence (Q96LD8 whole entry, looked up): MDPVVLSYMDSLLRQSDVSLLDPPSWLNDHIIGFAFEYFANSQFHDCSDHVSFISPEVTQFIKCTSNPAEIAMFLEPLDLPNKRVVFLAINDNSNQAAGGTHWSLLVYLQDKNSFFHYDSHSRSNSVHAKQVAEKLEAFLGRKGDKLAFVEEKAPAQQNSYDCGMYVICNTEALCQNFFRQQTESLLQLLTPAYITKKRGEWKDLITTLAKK
# SENP1 FRET inh: blocks the human SENP1 SUMO protease catalytic domain. inhibition, % at 10 µM. hit rate 0.21% among 360,000. recombinant SENP1 catalytic domain, CyPet-SUMO1-YPet FRET cleavage. Q9P0U3;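 active = inhibition at least 30% at 10 µM, raw YFP signal under a set limit, fluorescence ratio 0.5 to 1.5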;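 also: 0% = enzyme with DMSO and 100% = no enzyme wells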
#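 Test system: hSENP1 catalytic domain, recombinant; Amount: 20 pM final SENP1 enzyme; Medium: Tris pH 8 buffer plus EDTA, NaCl, BME, BSA, NP40, catalase; Schedule: 50 min enzyme reaction, room temperature, light-protected; Technique: FRET fluorescence in CFP and YFP emission channels; Controls: no-enzyme wells low, DMSO-plus-enzyme wells high control.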
# SENP7 block: SENP7 protease inhibition; Q9BQF6; recombinant SENP7, Z-RLRGG-aminoluciferin luminescence, 40 min; inhibition, % at 5 µM; hit rate 1.5% among 330,000; AID 434973;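 active = inhibition above about 50% at the single test dose, limit read from the data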;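 also: plate controls were DMSO with enzyme for no effect and no enzyme buffer wells for full effect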
# SENP6 block: SENP6 protease inhibition; Q9GZR1; Recombinant SENP6 catalytic domain, aminoluciferin luminescence; inhibition, % at 10 µM; hit rate 1.8% among 330,000;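 active = inhibition above about 50% at the single tested dose, limit read from the data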;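 also: plate controls were DMSO wells with enzyme for no effect and DMSO wells lacking enzyme for full effect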
# Target sequence (Q9GZR1 628-1112 limits assumed): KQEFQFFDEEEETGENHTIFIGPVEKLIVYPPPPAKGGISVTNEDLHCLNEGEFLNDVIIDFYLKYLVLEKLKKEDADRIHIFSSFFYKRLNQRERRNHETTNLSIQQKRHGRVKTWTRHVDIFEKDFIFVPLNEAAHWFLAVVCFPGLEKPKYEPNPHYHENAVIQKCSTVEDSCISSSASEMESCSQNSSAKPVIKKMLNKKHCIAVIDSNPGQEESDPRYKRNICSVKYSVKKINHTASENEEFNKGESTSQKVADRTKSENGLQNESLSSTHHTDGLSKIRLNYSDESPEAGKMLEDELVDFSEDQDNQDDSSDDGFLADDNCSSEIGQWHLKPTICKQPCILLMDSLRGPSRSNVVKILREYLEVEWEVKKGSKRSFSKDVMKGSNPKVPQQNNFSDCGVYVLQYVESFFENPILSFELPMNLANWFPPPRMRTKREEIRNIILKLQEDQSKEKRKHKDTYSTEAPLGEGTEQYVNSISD
# SENP8 block-2: blocks the human protease SENP8. hit rate 1.2% among 330,000. purified SENP8, Z-RLRGG-aminoluciferin cleavage, luminescence. inhibition, % at 10 µM. Q96LD8; in the data active = inhibition above about 50%
# HSP90 confirm: confirmation of HSP90 inhibitors | shares compounds with HSP90 inh | rabbit reticulocyte lysate, luciferase refolding luminescence, 3 h | inhibition, % at 5.9 µM | hit rate 64% among 2,300; in the data active = inhibition above about 18%;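 also: 0% = vehicle wells and 100% = reference inhibitor wells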
# luciferase ctr: blocks native firefly luciferase in HSP90 counter-screen; inhibition, % at 5.9 µM; hit rate 48% among 2,300; purified native firefly luciferase, luminescence; shares compounds with HSP90 inh;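 active = inhibition above the mean inhibition of all tested sample wells plus 3 SD, cut at about 10% in these data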;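 also: 0% = DMSO with luciferase and 100% = wells lacking luciferase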
# * marks the source's active call; other numbers are inactive results; x = no result shown. An excerpt weighted towards active compounds, which were near 2.9% of everything screened.
SMILES,HSP90 inh,SENP8 block-1,SENP1 FRET inh,SENP7 block,SENP6 block,SENP8 block-2,HSP90 confirm,luciferase ctr
O=C(Nc1ccccc1O)c1cc2cc(Br)ccc2oc1=O,17.5*,2.8,6.7,21.2,-20.8,-5.0,-4.1,-16.4
CCCCNC(=O)C1C2C=CC(C2)C1C(=O)O (stereo not given),-6.6,22.4,1.4,-4.9,-3.4,-11.1,x,x
Brc1ccc(N=Nc2ccc3ccccc3n2)cc1,61.0*,28.6,-1.4,99.6*,97.2*,95.9*,94.9*,86.4*
COc1ccccc1CNC(=O)COC(=O)c1ncc(Cl)c(Cl)c1Cl,x,7.4,0.1,-1.2,-6.3,-7.8,x,x
CC1(C)CN=C(N(C(=O)Nc2ccccc2)c2ccccc2F)S1,3.3,9.1,-1.6,-8.8,-33.6,-9.7,x,x
CCOc1ccccc1-n1c(SCC(=O)Nc2ccccc2C(=O)O)nc2ccccc2c1=O,49.7*,4.5,-1.1,5.3,-29.0,-4.5,55.8*,37.3*
COc1cc(OC)cc(C(=O)O/N=C(\N)c2ccncc2)c1,-0.3,4.8,5.8,-11.2,-3.6,-11.4,x,x
CC(C)C(=O)Nc1nc2cc3c(cc2s1)OCCO3,28.3*,21.5,-0.3,26.9,33.1,-0.6,39.7*,34.0*
CCOC(=O)CSc1nc2ccccc2c(=O)n1NC(=O)c1ccccc1,20.1*,7.0,3.5,-1.2,-3.7,2.7,0.6,-4.2
Cc1oc(C(=O)O)cc1COc1ccc2c3c(c(=O)oc2c1)CCC3,19.3*,-300.0,-5.5,5.3,30.6,7.7,8.2,-14.8
NC(=O)c1ccsc1NC(=O)c1cccs1,2.0,-105.5,-8.5,3.0,-12.1,-1.5,x,x
O=C(O)c1cccc(NC(=S)NC(NC(=O)c2cccc([N+](=O)[O-])c2)C(Cl)(Cl)Cl)c1 (stereo not given),29.3*,12.7,-0.1,1.0,-18.8,-5.0,74.6*,2.9
CCOCC(=O)Nc1cc(C(=O)NCCc2ccccc2)ccc1Cl,17.1*,2.9,2.0,10.6,-4.8,4.1,32.0*,-19.6
CN(C)CCCN(C(=O)CCSc1ccccc1)c1nc2cc3c(cc2s1)OCO3,56.9*,25.3,-0.8,13.3,21.0,-4.8,-3.2,-12.7
N#CC1=C(N)Oc2n[nH]c(-c3cccs3)c2C1c1ccsc1 (stereo not given),21.3*,-4.8,-29.4,26.4,23.7,18.4,4.4,1.0
O=C(c1ccc2c3n(nc2c1)-c1ccc(Cl)cc1CO3)N1CCOCC1,x,-23.4,0.2,-9.5,11.7,3.8,x,x
NS(=O)(=O)c1ccc(N/N=C/C=C/c2ccccc2[N+](=O)[O-])cc1,0.6,25.3,21.5,4.4,18.9,-0.2,x,x
O=C(Nc1nnc([C@H]2C[C@H](O)[C@@H](CO)O2)s1)Nc1ccccc1Oc1ccccc1,x,0.3,-0.4,x,x,x,x,x
Fc1ccc(NC(=S)Nc2cc(Cl)ccc2Cl)cc1,0.8,10.1,2.4,13.4,-2.5,-1.4,x,x
O=[N+]([O-])/C(=C\Nc1ccccc1)S(=O)(=O)c1ccccc1,18.1*,18.5,2.5,3.9,-8.9,-3.4,3.4,-2.8
CCc1cc2c(-n3nc(C)cc3C)ncnc2s1,39.2*,4.2,2.0,-0.7,1.3,-1.3,-1.6,-1.8
Clc1cccc(CSc2ccc(-c3ccco3)nn2)c1,1.3,-4.2,-1.4,-7.6,-6.8,-22.7,x,x
Cc1ccc(C(=O)C[n+]2ccccc2)cc1,2.7,14.4,-1.5,5.6,19.5,4.8,x,x
COC(=O)c1c(NC(=O)CN2CCC(C)CC2)c2c(C)cccc2n1C,-2.2,x,x,-6.2,-7.8,-8.8,x,x
CCOc1ccc(OCc2ccc(C(=O)N3CCCCC3)o2)cc1,23.4*,-5.9,3.2,4.8,-2.3,-3.3,13.0,-25.6
SMILES,HSP90 inh,SENP8 block-1,SENP1 FRET inh,SENP7 block,SENP6 block,SENP8 block-2,HSP90 confirm,luciferase ctr
CC(OC(=O)c1ccccc1Nc1ccc(SC(F)F)cc1)C(N)=O (stereo not given),9.1,-119.3,-1.1,-5.7,4.8,-10.4,x,x
O=C(Nc1ccc(NC(=O)C2CCCCC2)cn1)c1ccco1,21.6*,6.1,0.4,19.4,15.4,-10.7,54.8*,47.5*
Fc1ccc2c(c1)/C(=N/Nc1ccccn1)CCS2,-1.1,7.0,0.7,-3.4,6.2,15.2,x,x
O=C(O)c1ccc(N/N=C/c2ccc(-c3ccc(Br)cc3)o2)cc1,0.4,-326.5,-23.1,-0.1,-2.7,-6.8,x,x
O=C(NCCc1ccccc1)c1ccc([N+](=O)[O-])cc1,23.4*,9.3,-1.1,1.9,-19.5,-9.9,34.2*,29.9*
Cc1ccc(-c2cn3cccc(C)c3n2)cc1,17.9*,-206.7,-3.2,x,x,x,29.2*,28.2*
CC[C@H](C)C(N)c1cn([C@@H](CC(N)=O)C(=O)N2CCNCC2)nn1 (stereo not given in full),x,13.7,-1.9,-4.5,3.1,-6.8,x,x
COc1ccc(-c2csc(Nc3ccc(S(N)(=O)=O)cc3)n2)cc1OC,23.3*,-232.2,-15.3,2.9,0.3,9.7,-6.7,-6.4
CCC/C=N/Nc1nc2ccccc2s1,19.8*,3.7,-2.8,39.4,5.0,46.8,10.9,1.6
NC(=O)c1nnsc1-c1ccco1,x,-1.5,0.8,x,x,x,x,x
COc1ccc(-c2c(C)nc3c(-c4ccc(F)cc4)cnn3c2N)cc1,17.4*,-265.4,0.5,3.7,-15.2,-13.3,16.5*,11.3*
Cn1nc(C(=O)Nc2ccccc2N2CCCC2)c2ccccc2c1=O,1.0,16.1,-1.8,0.4,0.0,1.3,x,x
O=C(CCN1C(=O)/C(=C/c2ccc(Cl)cc2)SC1=S)Nc1cccc(C(=O)O)c1,4.7,18.2,1.0,4.7,7.9,34.4,x,x

# Bioassay records deposited in PubChem by several laboratories.
